Measured values published in ChEMBL document CHEMBL1165965, “Synthesis and structure-activity relationships of 1,2,3,4-tetrahydropyrido[2,3-b]pyrazines as potent and selective inhibitors of the anaplastic lymphoma kinase” (Bioorg Med Chem, 2010).

What was measured:
[1] = biological target: Homeodomain-interacting protein kinase 2 (Homo sapiens) (UniProt Q9H2X6); test: Inhibition of HIPK2 at 1 uM
[2] = biological target: Aurora kinase B (Homo sapiens) (UniProt Q96GD4); test: Inhibition of AURKB at 1 uM
Procedure, shortened: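 Ambit KINOMEscan screen at a single concentration across a 250–400 kinase panel, recorded as percent inhibition. Selectivity was expressed as S(90), the fraction of kinases inhibited >90%.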

[3] = biological target: T1, Serine/threonine-protein kinase ULK1 (Homo sapiens) (UniProt O75385); test: Inhibition of ULK1 at 1 uM
T1 sequence (whole entry): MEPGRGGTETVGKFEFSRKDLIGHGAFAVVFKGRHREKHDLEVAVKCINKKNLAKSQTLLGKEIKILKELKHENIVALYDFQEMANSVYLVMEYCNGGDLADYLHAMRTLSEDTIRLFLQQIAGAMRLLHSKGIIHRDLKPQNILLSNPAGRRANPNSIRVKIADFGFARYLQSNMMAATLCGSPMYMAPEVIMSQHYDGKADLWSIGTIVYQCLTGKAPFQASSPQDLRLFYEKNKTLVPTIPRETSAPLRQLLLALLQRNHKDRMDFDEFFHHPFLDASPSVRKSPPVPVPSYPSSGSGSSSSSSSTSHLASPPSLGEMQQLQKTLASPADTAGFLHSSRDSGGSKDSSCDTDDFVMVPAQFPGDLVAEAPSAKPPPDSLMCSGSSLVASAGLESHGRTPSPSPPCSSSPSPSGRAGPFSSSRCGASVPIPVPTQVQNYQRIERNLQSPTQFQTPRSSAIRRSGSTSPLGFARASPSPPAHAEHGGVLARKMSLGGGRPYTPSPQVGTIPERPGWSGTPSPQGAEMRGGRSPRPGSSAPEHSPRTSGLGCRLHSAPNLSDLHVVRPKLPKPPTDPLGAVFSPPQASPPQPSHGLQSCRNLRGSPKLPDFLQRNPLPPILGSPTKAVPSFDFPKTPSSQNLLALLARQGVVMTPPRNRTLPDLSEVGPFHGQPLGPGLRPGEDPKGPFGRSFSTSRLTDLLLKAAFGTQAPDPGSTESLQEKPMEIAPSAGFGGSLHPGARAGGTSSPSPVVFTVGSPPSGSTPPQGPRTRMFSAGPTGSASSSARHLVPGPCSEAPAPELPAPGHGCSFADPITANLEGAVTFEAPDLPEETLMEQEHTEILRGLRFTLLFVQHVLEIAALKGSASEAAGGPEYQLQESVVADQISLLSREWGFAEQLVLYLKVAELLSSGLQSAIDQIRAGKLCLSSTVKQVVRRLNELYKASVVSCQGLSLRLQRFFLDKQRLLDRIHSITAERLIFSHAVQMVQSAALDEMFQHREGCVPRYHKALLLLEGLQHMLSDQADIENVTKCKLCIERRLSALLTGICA

[4] = biological target: T2, Ephrin type-B receptor 2 (Homo sapiens) (UniProt P29323); test: Inhibition of EPHB2 at 1 uM
T2 sequence (whole entry): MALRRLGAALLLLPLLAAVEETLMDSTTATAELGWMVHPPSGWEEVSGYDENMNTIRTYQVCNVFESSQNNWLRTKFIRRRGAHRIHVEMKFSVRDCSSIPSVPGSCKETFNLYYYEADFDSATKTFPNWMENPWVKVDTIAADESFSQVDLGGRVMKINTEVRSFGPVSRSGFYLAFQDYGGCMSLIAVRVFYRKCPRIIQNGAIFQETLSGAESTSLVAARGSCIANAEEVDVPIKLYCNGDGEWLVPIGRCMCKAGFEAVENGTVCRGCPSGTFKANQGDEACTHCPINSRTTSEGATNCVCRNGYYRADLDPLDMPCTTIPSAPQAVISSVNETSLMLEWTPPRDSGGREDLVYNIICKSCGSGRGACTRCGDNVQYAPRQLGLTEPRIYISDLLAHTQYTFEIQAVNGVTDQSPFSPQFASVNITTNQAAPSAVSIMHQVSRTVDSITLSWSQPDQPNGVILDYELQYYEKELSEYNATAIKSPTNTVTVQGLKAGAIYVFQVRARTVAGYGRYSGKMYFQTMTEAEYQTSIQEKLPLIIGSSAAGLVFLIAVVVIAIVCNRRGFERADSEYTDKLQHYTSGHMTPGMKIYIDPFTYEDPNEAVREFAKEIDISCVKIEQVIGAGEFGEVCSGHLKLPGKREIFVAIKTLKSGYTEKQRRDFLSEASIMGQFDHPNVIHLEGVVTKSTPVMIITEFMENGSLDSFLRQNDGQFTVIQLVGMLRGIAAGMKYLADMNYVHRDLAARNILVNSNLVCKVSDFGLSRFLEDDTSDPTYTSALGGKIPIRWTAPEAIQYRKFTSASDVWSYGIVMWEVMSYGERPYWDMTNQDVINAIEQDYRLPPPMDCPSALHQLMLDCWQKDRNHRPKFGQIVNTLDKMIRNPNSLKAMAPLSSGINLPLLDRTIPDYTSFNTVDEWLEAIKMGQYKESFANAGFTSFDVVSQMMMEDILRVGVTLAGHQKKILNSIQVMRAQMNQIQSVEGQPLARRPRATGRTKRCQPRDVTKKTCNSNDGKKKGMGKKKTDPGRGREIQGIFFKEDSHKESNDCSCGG
Procedure, shortened: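 Single-concentration screen using Ambit Bioscience KINOMEscan technology across a panel of 250–400 kinases. Per-kinase inhibition from this screen was summarized as S(90), the fraction of kinases inhibited by more than 90%.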

Chain of Homeodomain-interacting protein kinase 2 (Homo sapiens) (Q9H2X6 whole entry, looked up): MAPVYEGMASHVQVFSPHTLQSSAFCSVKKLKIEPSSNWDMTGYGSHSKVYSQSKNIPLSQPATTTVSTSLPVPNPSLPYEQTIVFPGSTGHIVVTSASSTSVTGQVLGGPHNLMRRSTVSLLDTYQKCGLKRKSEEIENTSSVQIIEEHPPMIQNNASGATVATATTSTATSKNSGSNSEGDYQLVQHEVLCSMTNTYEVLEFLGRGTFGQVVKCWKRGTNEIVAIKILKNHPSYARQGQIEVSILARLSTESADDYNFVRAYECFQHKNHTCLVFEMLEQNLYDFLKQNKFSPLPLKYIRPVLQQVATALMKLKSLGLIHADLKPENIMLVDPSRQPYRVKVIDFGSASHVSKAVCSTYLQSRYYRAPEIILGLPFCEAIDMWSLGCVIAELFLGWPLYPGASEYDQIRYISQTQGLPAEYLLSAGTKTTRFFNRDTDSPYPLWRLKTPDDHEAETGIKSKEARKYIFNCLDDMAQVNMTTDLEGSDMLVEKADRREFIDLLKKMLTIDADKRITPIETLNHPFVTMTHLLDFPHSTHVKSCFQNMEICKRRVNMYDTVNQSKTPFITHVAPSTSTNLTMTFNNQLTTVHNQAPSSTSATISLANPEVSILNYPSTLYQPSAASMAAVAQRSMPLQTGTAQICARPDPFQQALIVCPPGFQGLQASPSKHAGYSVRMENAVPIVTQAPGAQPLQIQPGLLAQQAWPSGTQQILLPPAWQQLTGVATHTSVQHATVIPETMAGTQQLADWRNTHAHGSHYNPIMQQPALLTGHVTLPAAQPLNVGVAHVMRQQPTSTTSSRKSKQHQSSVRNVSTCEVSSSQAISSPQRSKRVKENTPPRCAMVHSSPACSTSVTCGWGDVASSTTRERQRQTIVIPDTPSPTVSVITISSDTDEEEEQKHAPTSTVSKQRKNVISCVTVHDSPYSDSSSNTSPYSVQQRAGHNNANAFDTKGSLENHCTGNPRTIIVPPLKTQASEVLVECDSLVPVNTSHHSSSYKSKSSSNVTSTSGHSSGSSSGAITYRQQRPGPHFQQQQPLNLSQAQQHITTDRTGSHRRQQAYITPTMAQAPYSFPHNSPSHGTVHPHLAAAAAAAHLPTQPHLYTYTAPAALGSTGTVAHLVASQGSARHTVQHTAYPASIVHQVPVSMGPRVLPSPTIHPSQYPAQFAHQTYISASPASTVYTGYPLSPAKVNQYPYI
Chain of Aurora kinase B (Homo sapiens) (Q96GD4 whole entry): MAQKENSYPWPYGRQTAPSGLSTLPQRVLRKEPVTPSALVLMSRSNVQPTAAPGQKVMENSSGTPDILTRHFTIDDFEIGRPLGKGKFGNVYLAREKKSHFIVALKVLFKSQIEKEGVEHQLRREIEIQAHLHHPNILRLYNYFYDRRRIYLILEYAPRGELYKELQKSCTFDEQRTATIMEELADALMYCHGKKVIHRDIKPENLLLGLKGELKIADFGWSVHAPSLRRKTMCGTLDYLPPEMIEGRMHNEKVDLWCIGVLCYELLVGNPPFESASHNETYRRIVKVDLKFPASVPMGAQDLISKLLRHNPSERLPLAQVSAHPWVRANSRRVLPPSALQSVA

| inhibition [1] | inhibition [2] | inhibition [3] | inhibition [4] | SMILES |
| --- | --- | --- | --- | --- |
| < 50% | < 50% | < 50% | < 50% | CN1CCN(c2ccc(-c3cnc4c(c3)N(Cc3cc(Cl)ccc3Cl)CCN4)cn2)CC1 |
| < 50% | < 50% | < 50% | < 50% | CN1CCN(c2ccc(-c3cnc4c(c3)N(Cc3cc(Cl)ccc3C(F)(F)F)CCN4)cn2)CC1 |
|  | < 50% |  | < 50% | COC1CCN(C(=O)c2ccc(-c3cnc4c(c3)N(Cc3cc(Cl)ccc3C(F)(F)F)CCN4)cc2)CC1 |
|  | < 50% |  | < 50% | O=C(c1ccc(-c2cnc3c(c2)N(Cc2cc(Cl)ccc2C(F)(F)F)CCN3)cc1)N1CCCCC1 |
| < 50% | 76% | < 50% | < 50% | FC(F)(F)c1ccc(Cl)cc1CN1CCNc2ncc(-c3ccnc(N4CCNCC4)c3)cc21 |
| < 50% | < 50% | < 50% | < 50% | CC(=O)N1CCN(c2cc(-c3cnc4c(c3)N(Cc3cc(Cl)ccc3C(F)(F)F)CCN4)ccn2)CC1 |
|  | < 50% |  | < 50% | O=C(O)c1ccc(-c2cnc3c(c2)N(Cc2cc(Cl)ccc2C(F)(F)F)CCN3)cc1 |
|  | < 50% |  | < 50% | O=C(c1ccc(-c2cnc3c(c2)N(Cc2cc(Cl)ccc2C(F)(F)F)CCN3)cc1)N1CCC(N2CCCC2)CC1 |
| < 50% | < 50% | < 50% | < 50% | CN1CCN(c2ccc(-c3cnc4c(c3)N(Cc3c(F)ccc(F)c3Cl)CCN4)cn2)CC1 |
| < 50% | < 50% | < 50% | < 50% | CN1CCN(c2ccc(-c3cnc4c(c3)N(Cc3cc(F)ccc3F)CCN4)cn2)CC1 |
